Source: ChEMBL document CHEMBL3994609, “Model-Based Discovery of Synthetic Agonists for the Zn2+-Sensing G-Protein-Coupled Receptor 39 (GPR39) Reveals Novel Biological Functions” (J Med Chem, 2017)
Activity calls are given as the source filed them. The calls are words filed in the database; no cut-off is given here.

Legend:
[1] = biological target: C-C chemokine receptor type 5 (Macaca mulatta) (UniProt P61813); assay: Agonist activity at full length monkey CCR5 assessed as myo-[2-3H]inositol phosphate accumulation in presence of 10 uM Zn2+ measured after 75 mins by scintillation proximity assay; format: functional
[2] = biological target: Motilin receptor (Homo sapiens) (UniProt O43193); assay: Agonist activity at human motilin receptor (412 residues) assessed as myo-[2-3H]inositol phosphate accumulation measured after 75 mins by scintillation proximity assay; format: functional
[3] = biological target: T1, G-protein coupled receptor 39 (Mus musculus, UniProt Q5U431); assay: Agonist activity at mouse GPR39 expressed in HEK293 cells co-expressing Galphaq assessed as myo-[2-3H]inositol phosphate accumulation in presence of 10 uM Zn2+ measured after 75 mins by scintillation proximity assay; format: functional, cell-based
T1 sequence (Q5U431 whole entry): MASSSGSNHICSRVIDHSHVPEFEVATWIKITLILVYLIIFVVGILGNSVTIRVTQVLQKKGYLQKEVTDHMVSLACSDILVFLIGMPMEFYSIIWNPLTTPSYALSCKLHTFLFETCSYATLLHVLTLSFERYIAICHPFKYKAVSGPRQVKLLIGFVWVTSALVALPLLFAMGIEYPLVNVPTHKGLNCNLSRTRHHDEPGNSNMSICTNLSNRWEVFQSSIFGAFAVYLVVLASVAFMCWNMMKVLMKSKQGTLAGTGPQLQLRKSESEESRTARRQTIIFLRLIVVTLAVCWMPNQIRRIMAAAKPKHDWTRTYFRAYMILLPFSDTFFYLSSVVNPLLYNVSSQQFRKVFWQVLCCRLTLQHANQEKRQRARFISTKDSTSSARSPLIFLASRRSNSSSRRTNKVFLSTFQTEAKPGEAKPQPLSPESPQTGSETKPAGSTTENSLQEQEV

[4] = biological target: Growth hormone secretagogue receptor type 1 (Homo sapiens) (UniProt Q92847); assay: Agonist activity at human ghrelin receptor ([…]) assessed as myo-[2-3H]inositol phosphate accumulation in presence of 10 uM Zn2+ measured after 75 mins by scintillation proximity assay; format: functional
[5] = biological target: Motilin receptor (Homo sapiens) (UniProt O43193); assay: Agonist activity at human motilin receptor (412 residues) assessed as myo-[2-3H]inositol phosphate accumulation in presence of 10 uM Zn2+ measured after 75 mins by scintillation proximity assay; format: functional
[6] = biological target: T2, C-C chemokine receptor type 1 (Homo sapiens) (UniProt P32246); assay: Agonist activity at full length human CCR1 assessed as myo-[2-3H]inositol phosphate accumulation measured after 75 mins by scintillation proximity assay; format: functional
T2 sequence (whole entry): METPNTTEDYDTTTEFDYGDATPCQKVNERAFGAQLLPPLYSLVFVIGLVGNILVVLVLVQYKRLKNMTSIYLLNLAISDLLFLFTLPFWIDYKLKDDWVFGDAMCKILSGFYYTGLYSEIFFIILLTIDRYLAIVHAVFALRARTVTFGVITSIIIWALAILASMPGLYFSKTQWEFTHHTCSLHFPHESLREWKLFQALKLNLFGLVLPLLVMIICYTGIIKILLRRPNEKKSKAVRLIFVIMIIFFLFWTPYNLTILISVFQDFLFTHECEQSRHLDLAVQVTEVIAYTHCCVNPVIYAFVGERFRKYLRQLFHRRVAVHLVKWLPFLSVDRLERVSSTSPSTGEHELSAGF

[7] = biological target: T3, G-protein coupled receptor 39 (Homo sapiens, UniProt O43194); assay: Agonist activity at human GPR39 expressed in HEK293 cells co-expressing Galphaq assessed as myo-[2-3H]inositol phosphate accumulation measured after 75 mins by scintillation proximity assay; format: functional, cell-based
T3 sequence (O43194 whole entry): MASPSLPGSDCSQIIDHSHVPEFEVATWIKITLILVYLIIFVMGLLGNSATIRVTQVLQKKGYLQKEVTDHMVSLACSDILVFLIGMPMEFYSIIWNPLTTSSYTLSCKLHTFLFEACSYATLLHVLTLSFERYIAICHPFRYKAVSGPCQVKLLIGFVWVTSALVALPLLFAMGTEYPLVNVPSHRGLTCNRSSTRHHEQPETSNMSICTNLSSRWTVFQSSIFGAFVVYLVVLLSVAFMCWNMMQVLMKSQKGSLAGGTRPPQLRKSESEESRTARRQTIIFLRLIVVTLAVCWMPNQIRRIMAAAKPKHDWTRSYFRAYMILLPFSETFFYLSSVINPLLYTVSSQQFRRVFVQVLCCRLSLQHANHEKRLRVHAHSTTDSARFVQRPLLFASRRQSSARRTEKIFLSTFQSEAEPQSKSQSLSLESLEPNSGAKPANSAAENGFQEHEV

[8] = system: Pancreatic islet; assay: Induction of glucose-stimulated insulin release in mouse pancreatic islets at 1 uM pretreated for 24 hrs followed by glucose addition measured after 30 mins; format: functional, cell-based
Summary of the method: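 Islets isolated from GPR39-deficient mice and wild-type littermates on five independent days, 2 to 3 mice per day; insulin secretion measured with vehicle or 1 μM compound.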

[9] = biological target: T2, C-C chemokine receptor type 1 (Homo sapiens); assay: Agonist activity at full length human CCR1 assessed as myo-[2-3H]inositol phosphate accumulation in presence of 10 uM Zn2+ measured after 75 mins by scintillation proximity assay; format: functional
[10] = biological target: Neuromedin-U receptor 2 (Homo sapiens) (UniProt Q9GZQ4); assay: Agonist activity at human NMU2 receptor assessed as myo-[2-3H]inositol phosphate accumulation in presence of 10 uM Zn2+ measured after 75 mins by scintillation proximity assay; format: functional
[11] = biological target: T3, G-protein coupled receptor 39; assay: Agonist activity at human GPR39 expressed in HEK293 cells co-expressing Galphaq assessed as myo-[2-3H]inositol phosphate accumulation in presence of 10 uM Zn2+ measured after 75 mins by scintillation proximity assay; format: functional, cell-based
[12] = biological target: T4, G-protein coupled receptor 39 (Homo sapiens) (UniProt O43194); assay: Agonist activity at GPR39 (unknown origin) expressed in COS7 cells co-expressing Galphas assessed as increase in intracellular cAMP level measured after 30 mins by chemiluminescence assay; format: functional, cell-based
T4 sequence (whole entry): T3 sequence (O43194 whole entry)

[13] = system: Plasma; assay: Drug uptake in mouse plasma at 30 to 60 mg/kg, po administered via gavage measured after 30 to 240 mins by LC-MS/MS analysis; format: ADME, organism-based; conditions: in vivo
Summary of the method: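 Mice dosed orally at 30 mg/kg and 60 mg/kg; plasma compound concentration followed from 30 to 240 min.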

[14] = biological target: T3, G-protein coupled receptor 39; assay: (§1) Agonist activity at GPR39 (unknown origin) expressed in COS7 cells co-expressing Galphas assessed as increase in intracellular cAMP level in presence of 3 uM Zn2+ measured after 30 mins by chemiluminescence assay; format: functional, cell-based
[15] = biological target: T4, G-protein coupled receptor 39 (Homo sapiens); assay: as §1; format: functional, cell-based
[16] = biological target: T5, G-protein coupled receptor 39 (Mus musculus) (UniProt Q5U431); assay: Agonist activity at GPR39 in primary gastric mucosal cells isolated from C57BL/6 mouse assessed as myo-[2-3H]inositol phosphate accumulation in presence of 10 uM Zn2+ measured after 75 mins by scintillation proximity assay; format: functional
T5 sequence (whole entry): T1 sequence (Q5U431 whole entry)
Summary of the method: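 Primary murine gastric mucosal cell cultures stimulated with ligand plus 10 μM Zn2+; inositol phosphate turnover read out as for the transfected-cell IP accumulation assay.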

Sequence of Motilin receptor (Homo sapiens) (O43193 whole entry): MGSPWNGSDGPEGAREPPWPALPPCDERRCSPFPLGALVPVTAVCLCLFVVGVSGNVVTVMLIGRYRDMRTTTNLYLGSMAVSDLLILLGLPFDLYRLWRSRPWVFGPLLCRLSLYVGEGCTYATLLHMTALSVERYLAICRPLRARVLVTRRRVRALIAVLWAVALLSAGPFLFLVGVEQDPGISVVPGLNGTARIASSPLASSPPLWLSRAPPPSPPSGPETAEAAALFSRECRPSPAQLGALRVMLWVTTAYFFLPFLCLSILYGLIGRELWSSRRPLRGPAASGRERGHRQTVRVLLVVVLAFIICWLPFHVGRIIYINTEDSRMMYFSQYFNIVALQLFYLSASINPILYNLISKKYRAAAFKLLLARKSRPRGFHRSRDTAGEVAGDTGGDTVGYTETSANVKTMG
Sequence of Growth hormone secretagogue receptor type 1 (Homo sapiens) (Q92847 whole entry): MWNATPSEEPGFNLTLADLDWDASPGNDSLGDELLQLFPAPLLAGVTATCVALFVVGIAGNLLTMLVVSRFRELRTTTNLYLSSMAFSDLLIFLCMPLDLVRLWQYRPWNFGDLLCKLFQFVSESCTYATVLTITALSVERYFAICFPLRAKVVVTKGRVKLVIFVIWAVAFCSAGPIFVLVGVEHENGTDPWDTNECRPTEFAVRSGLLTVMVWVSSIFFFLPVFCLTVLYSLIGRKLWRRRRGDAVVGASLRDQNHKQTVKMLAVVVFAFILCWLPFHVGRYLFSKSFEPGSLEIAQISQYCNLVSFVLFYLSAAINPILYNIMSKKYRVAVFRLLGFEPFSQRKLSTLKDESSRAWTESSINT
Sequence of Neuromedin-U receptor 2 (Homo sapiens) (Q9GZQ4 whole entry): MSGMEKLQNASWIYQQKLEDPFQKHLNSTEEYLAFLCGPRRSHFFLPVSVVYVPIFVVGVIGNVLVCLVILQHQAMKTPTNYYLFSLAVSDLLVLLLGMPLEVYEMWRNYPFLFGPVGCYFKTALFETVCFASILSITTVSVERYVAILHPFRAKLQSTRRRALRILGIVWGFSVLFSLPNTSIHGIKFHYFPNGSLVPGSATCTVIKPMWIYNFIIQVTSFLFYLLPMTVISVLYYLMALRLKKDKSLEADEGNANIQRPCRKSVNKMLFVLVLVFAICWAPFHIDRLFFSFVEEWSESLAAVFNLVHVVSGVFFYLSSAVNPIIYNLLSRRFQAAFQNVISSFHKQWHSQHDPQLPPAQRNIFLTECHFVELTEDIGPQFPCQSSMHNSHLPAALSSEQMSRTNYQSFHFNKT

Q: Which results are given for `Cc1nn(-c2ncnc3nc[nH]c23)c2c1C(c1ccc(F)cc1Cl)CC(=O)N2` (stereo unspecified)?
A: Activity [1]: inactive; Activity [2]: inactive; EC50 [3]: 5 nM; Activity [4]: inactive; Activity [5]: inactive; Activity [6]: inactive; EC50 [7]: 280 nM; Activity [8]: inactive; Activity [9]: inactive; Activity [10]: inactive; EC50 [11]: 9 nM; Activity [12]: inactive; Drug uptake [13]: Active; EC50 [14]: 17 nM; Activity [15]: Dose-dependent effect; Activity [16]: Dose-dependent effect
